# ChEMBL document CHEMBL1136453, “New classes of antibacterial oxazolidinones with C-5, methylene O-linked heterocyclic side chains” (2003)
# What was measured:
# Staphylococcus aureus [1] = assay: In vitro minimum inhibitory concentration against Staphylococcus aureus MRQR; assay type: functional
# Streptococcus pyogenes = assay: In vitro minimum inhibitory concentration against Streptococcus pyogenes penicillin sensitive; assay type: functional
# Procedure, shortened: (§1)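 Agar dilution per NCCLS protocol with doubling dilutions from 128 to 0.008 mg/L, incubated at 37 °C. Strains came from an in-house culture collection. MIC reported in mg/L.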
# Staphylococcus aureus [2] = assay: In vitro minimum inhibitory concentration against coagulase negative Staphylococcus aureus methicillin resistant (CNSMR); assay type: functional
# Staphylococcus aureus [3] = assay: In vitro minimum inhibitory concentration against Staphylococcus aureus Oxford; assay type: functional
# Enterococcus faecalis = assay: In vitro minimum inhibitory concentration against Enterococcus faecalis; assay type: functional; procedure, shortened: as §1
# [4] = In vivo antibacterial activity against Staphylococcus aureus after intravenous administration (5 mg/kg) in mice using (MTT) mouse thigh test
# Staphylococcus aureus [5] = assay: In vivo antibacterial activity against Staphylococcus aureus after intravenous administration (10 mg/kg) in mice using (MTT) mouse thigh test
# [6] = Staphylococcus aureus, read-out: MIC
Structure (SMILES),MIC (Staphylococcus aureus [1]) [µg/mL],MIC (Streptococcus pyogenes) [µg/mL],MIC (Staphylococcus aureus [2]) [µg/mL],MIC (Staphylococcus aureus [3]; [6]) [µg/mL],MIC (Enterococcus faecalis) [µg/mL],Activity [4],Activity (Staphylococcus aureus [5]),MIC (Staphylococcus aureus [3]) [µg/mL]
Cc1nnc(OC[C@H]2CN(c3ccc(C4=CCOCC4)c(F)c3)C(=O)O2)o1,4,8,8,4,8,–,–,–
O=C([C@@H](O)CO)N1CC=C(c2c(F)cc(N3C[C@H](CO)OC3=O)cc2F)CC1,0.5,0.5,0.25,0.25,1,0.59,1.01,–
O=C1O[C@@H](COc2ccncc2)CN1c1ccc(C2=CCOCC2)c(F)c1,32,64,32,16,64,–,–,–
O=C1O[C@@H](COc2ccsn2)CN1c1ccc(C2=CCOCC2)c(F)c1,0.25,0.5,0.25,0.25,0.5,0.01,0.21,–
O=C1O[C@@H](Cn2ccccc2=O)CN1c1ccc(C2=CCOCC2)c(F)c1,32,32,32,–,64,–,–,32
"CC(O)C(=O)N1CC=C(c2c(F)cc(N3C[C@H](COc4ccon4)OC3=O)cc2F)CC1 (single isomer, unassigned)",0.5,1,0.5,0.5,1,0.49,1.02,–
O=C([C@@H](O)CS(=O)(=O)CCO)N1CC=C(c2c(F)cc(N3C[C@H](COc4ccon4)OC3=O)cc2F)CC1,0.5,0.25,0.25,0.25,0.5,0.1,0.32,–
O=C(CO)N1CC=C(c2ccc(N3C[C@H](COc4cnsn4)OC3=O)cc2F)CC1,0.25,0.25,0.25,0.13,0.25,0.78,1.21,–
O=CN1CC=C(c2c(F)cc(N3C[C@H](COc4ccon4)OC3=O)cc2F)CC1,0.5,0.5,0.5,0.25,1,-0.01,0.43,–
O=C1O[C@@H](COc2cnsn2)CN1c1ccc(C2=CCOCC2)c(F)c1,0.25,0.25,0.25,0.25,0.5,0.11,0.45,–
O=C1O[C@@H](COc2ccon2)CN1c1ccc(C2=CCOCC2)c(F)c1,0.5,0.5,0.5,0.5,1,-0.07,0.06,–
CN1CC=C(c2c(F)cc(N3C[C@H](COc4ccon4)OC3=O)cc2F)CC1,2,1,2,2,4,–,–,–
C[C@H](O)C(=O)N1CC=C(c2ccc(N3C[C@H](COc4cnsn4)OC3=O)cc2F)CC1,0.5,1,0.5,0.25,1,0.43,1.14,–
COC(=O)c1cc(OC[C@H]2CN(c3ccc(C4=CCOCC4)c(F)c3)C(=O)O2)no1,16,16,32,8,128,–,–,–
N#CCCS(=O)(=O)C[C@H](O)C(=O)N1CC=C(c2c(F)cc(N3C[C@H](COc4ccon4)OC3=O)cc2F)CC1,0.5,0.5,0.5,0.25,1,–,–,–
O=C1O[C@@H](COc2cccnn2)CN1c1ccc(C2=CCOCC2)c(F)c1,2,2,2,2,4,–,–,–
O=C(C(CO)CO)N1CC=C(c2c(F)cc(N3C[C@H](COc4ccon4)OC3=O)cc2F)CC1,0.5,0.5,0.5,0.5,1,0.37,0.41,–
O=C(OC[C@@H](O)CO)N1CC=C(c2ccc(N3C[C@H](COc4ccon4)OC3=O)cc2F)CC1,0.5,0.5,0.5,0.25,1,0.27,0.48,–
O=C(C(CO)Cn1ccnc1)N1CC=C(c2c(F)cc(N3C[C@H](COc4ccon4)OC3=O)cc2F)CC1 (stereo not given in full),2,1,2,1,2,–,–,–
O=C1O[C@@H](COc2ccon2)CN1c1cc(F)c(C2=CCN(Cc3nccs3)CC2)c(F)c1,1,1,1,0.5,2,0.07,0.28,–
Cc1cc(OC[C@H]2CN(c3ccc(C4=CCOCC4)c(F)c3)C(=O)O2)no1,2,4,2,1,4,–,-0.45,–
